Experimental data taken from ChEMBL document CHEMBL4130370, “Discovery of 5,6-diaryl-1,2,4-triazines hybrids as potential apoptosis inducers” (Eur J Med Chem, 2017).
Each block holds one molecule with its values, some of them ahead of it. The source made the active and inactive calls. The rule behind the calls is not given here.

How the values were obtained:
MGC-803 [1] = assay: Antiproliferative activity against human MGC803 cells after 48 hrs by MTT assay; type: functional, cell-based; details: MGC-803, 48 h
Outline: (§1)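 Cells exposed to compounds for 48 h, then read by MTT. IC50 is the concentration giving 50% inhibition of tumour cell proliferation, taken from dose-response curves. Values are means±SD of three independent experiments. 5-FU was the reference drug.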

ECa-109 cell line = assay: Antiproliferative activity against human EC109 cells after 48 hrs by MTT assay; type: functional, cell-based; details: ECa-109, 48 h; outline: as §1
PC-3 = assay: Antiproliferative activity against human PC3 cells after 48 hrs by MTT assay; type: functional, cell-based; details: PC-3, 48 h; outline: as §1
MGC-803 [2] = assay: Induction of apoptosis in human MGC803 cells assessed as nuclear condensation at 6 to 10 uM after 48 hrs by Hoechst 33258-staining based fluorescent microscopy; type: functional, cell-based
Outline: (§2)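 MGC-803 cells incubated at the indicated concentrations for 48 h. Nuclei then stained (legend says DAPI; methods say Hoechst 33258) and viewed by fluorescence microscopy at ×400.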

MGC-803 [3] = assay: Induction of apoptosis in human MGC803 cells assessed as nuclear fragmentation at 6 to 10 uM after 48 hrs by Hoechst 33258-staining based fluorescent microscopy; type: functional, cell-based; outline: as §2
MGC-803 [4] = assay: Induction of apoptosis in human MGC803 cells assessed as chromatin condensation at 6 to 10 uM after 48 hrs by Hoechst 33258-staining based fluorescent microscopy; type: functional, cell-based; outline: as §2
GES1 = assay: Cytotoxicity against human GES-1 cells after 48 hrs by MTT assay; type: cell-based; details: GES1, 48 h
MGC-803 [5] = assay: Inhibition of colony formation in human MGC803 cells up to 8 uM after 7 days; type: functional, cell-based
Outline: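 MGC-803 cells treated at various concentrations for about a week. Colonies then imaged and compared with untreated control.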

MGC-803 [6] = assay: Cell cycle arrest in human MGC803 cells assessed as accumulation at G1 phase at 6 uM after 48 hrs by propidium iodide-staining based flow cytometry (50.18%); type: functional
Outline: (§3)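 MGC-803 cells treated at 0, 6 or 8 µM for 48 h. Cells then fixed, stained with propidium iodide and analysed by flow cytometry for cell-cycle phase distribution.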

MGC-803 [7] = assay: Cell cycle arrest in human MGC803 cells assessed as accumulation at S phase at 6 uM after 48 hrs by propidium iodide-staining based flow cytometry (25.56%); type: functional; outline: as §3
MGC-803 [8] = assay: Cell cycle arrest in human MGC803 cells assessed as accumulation at G2/M phase at 6 uM after 48 hrs by propidium iodide-staining based flow cytometry (19.75%); type: functional; outline: as §3
MGC-803 [9] = assay: Cell cycle arrest in human MGC803 cells assessed as accumulation at G1 phase at 8 uM after 48 hrs by propidium iodide-staining based flow cytometry (50.18%); type: functional; outline: as §3
MGC-803 [10] = assay: Cell cycle arrest in human MGC803 cells assessed as accumulation at S phase at 8 uM after 48 hrs by propidium iodide-staining based flow cytometry (25.56%); type: functional; outline: as §3
MGC-803 [11] = assay: Cell cycle arrest in human MGC803 cells assessed as accumulation at G2/M phase at 8 uM after 48 hrs by propidium iodide-staining based flow cytometry (19.75%); type: functional; outline: as §3
MGC-803 [12] = assay: Cell cycle arrest in human MGC803 cells assessed as accumulation at G2/M phase after 48 hrs by propidium iodide-staining based flow cytometry; type: functional; outline: as §3
MGC-803 [13] = assay: Induction of morphological changes in human MGC803 cells assessed as rounding up of cells at 6 to 10 uM after 48 hrs by inverted microscopic analysis; type: functional, cell-based
Outline: (§4)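 MGC-803 cells incubated at 0, 6, 8 or 10 µM for 48 h. Morphology then recorded under an inverted microscope at ×400.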

MGC-803 [14] = assay: Induction of morphological changes in human MGC803 cells assessed as formation of cell debris at 6 to 10 uM after 48 hrs by inverted microscopic analysis; type: functional, cell-based; outline: as §4
MGC-803 [15] = assay: Induction of apoptosis in human MGC803 cells assessed as viable cells at 6 uM after 48 hrs Annexin V-FITC/propidium iodide based flow cytometry (96.5%); type: functional; details: MGC-803, 48 h, read-out: Activity
Outline: (§5)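 MGC-803 cells treated at 0, 6, 8 or 10 µM for 48 h. Cells then double-stained with Annexin V-FITC and propidium iodide and analysed by biparametric flow cytometry.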

MGC-803 [16] = assay: Induction of apoptosis in human MGC803 cells assessed as early apoptotic cells at 6 uM after 48 hrs Annexin V-FITC/propidium iodide based flow cytometry (2.3%); type: functional; outline: as §5
MGC-803 [17] = assay: Induction of apoptosis in human MGC803 cells assessed as late apoptotic cells at 6 uM after 48 hrs Annexin V-FITC/propidium iodide based flow cytometry (1%); type: functional; outline: as §5
MGC-803 [18] = assay: Induction of apoptosis in human MGC803 cells assessed as necrotic cells at 6 uM after 48 hrs Annexin V-FITC/propidium iodide based flow cytometry (0.1%); type: functional; outline: as §5
MGC-803 [19] = assay: Induction of apoptosis in human MGC803 cells assessed as viable cells at 8 uM after 48 hrs Annexin V-FITC/propidium iodide based flow cytometry (96.5%); type: functional; details: MGC-803, 48 h, read-out: Activity; outline: as §5
MGC-803 [20] = assay: Induction of apoptosis in human MGC803 cells assessed as early apoptotic cells at 8 uM after 48 hrs Annexin V-FITC/propidium iodide based flow cytometry (2.3%); type: functional; outline: as §5
MGC-803 [21] = assay: Induction of apoptosis in human MGC803 cells assessed as late apoptotic cells at 8 uM after 48 hrs Annexin V-FITC/propidium iodide based flow cytometry (1%); type: functional; outline: as §5
MGC-803 [22] = assay: Induction of apoptosis in human MGC803 cells assessed as necrotic cells at 8 uM after 48 hrs Annexin V-FITC/propidium iodide based flow cytometry (0.1%); type: functional; outline: as §5
MGC-803 [23] = assay: Induction of apoptosis in human MGC803 cells assessed as viable cells at 10 uM after 48 hrs Annexin V-FITC/propidium iodide based flow cytometry (96.5%); type: functional; details: MGC-803, 48 h, read-out: Activity; outline: as §5
MGC-803 [24] = assay: Induction of apoptosis in human MGC803 cells assessed as early apoptotic cells at 10 uM after 48 hrs Annexin V-FITC/propidium iodide based flow cytometry (2.3%); type: functional; outline: as §5
MGC-803 [25] = assay: Induction of apoptosis in human MGC803 cells assessed as late apoptotic cells at 10 uM after 48 hrs Annexin V-FITC/propidium iodide based flow cytometry (1%); type: functional; outline: as §5
MGC-803 [26] = assay: Induction of apoptosis in human MGC803 cells assessed as necrotic cells at 10 uM after 48 hrs Annexin V-FITC/propidium iodide based flow cytometry (0.1%); type: functional; outline: as §5
MGC-803 [27] = assay: Induction of mitochondrial membrane potential loss in human MGC803 cells assessed as collapse of the mitochondrial membrane potential at 6 uM after 48 hrs by JC-1 staining based flow cytometry (reference value: 4.1%); type: functional
Outline: (§6)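 MGC-803 cells treated with vehicle or 6, 8 or 10 µM for 48 h. Mitochondrial membrane potential measured by JC-1 dye retention on flow cytometry.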

MGC-803 [28] = assay: Induction of mitochondrial membrane potential loss in human MGC803 cells assessed as collapse of the mitochondrial membrane potential at 8 uM after 48 hrs by JC-1 staining based flow cytometry (reference value: 4.1%); type: functional; outline: as §6
MGC-803 [29] = assay: Induction of mitochondrial membrane potential loss in human MGC803 cells assessed as collapse of the mitochondrial membrane potential at 10 uM after 48 hrs by JC-1 staining based flow cytometry (reference value: 4.1%); type: functional; outline: as §6
MGC-803 [30] = assay: Induction of mitochondrial membrane potential loss in human MGC803 cells after 48 hrs by JC-1 staining based flow cytometry; type: functional, cell-based; outline: as §6
MGC-803 [31] = assay: Induction of apoptosis in human MGC803 cells assessed as increase in Bax expression after 48 hrs by Western blot analysis; type: functional, cell-based
Outline: (§7)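 MGC-803 cells treated at 0, 6, 8 or 10 µM for 48 h, then Western blotted. Band levels analysed statistically against control. Results representative of three independent experiments.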

MGC-803 [32] = assay: Induction of apoptosis in human MGC803 cells assessed as increase in cleaved caspase-9 expression after 48 hrs by Western blot analysis; type: functional, cell-based; outline: as §7
MGC-803 [33] = assay: Induction of apoptosis in human MGC803 cells assessed as increase in cleaved caspase-3 expression after 48 hrs by Western blot analysis; type: functional, cell-based; outline: as §7
MGC-803 [34] = assay: Induction of apoptosis in human MGC803 cells assessed as increase in cleaved PARP expression after 48 hrs by Western blot analysis; type: functional, cell-based; outline: as §7
MGC-803 [35] = assay: Induction of apoptosis in human MGC803 cells assessed as increase in DR4 expression after 48 hrs by Western blot analysis; type: functional, cell-based; outline: as §7
MGC-803 [36] = assay: Induction of apoptosis in human MGC803 cells assessed as decrease in Bcl-xl expression up to 10 uM after 48 hrs by Western blot analysis; type: functional, cell-based
MGC-803 [37] = assay: Induction of apoptosis in human MGC803 cells assessed as decrease in Bcl2 expression up to 10 uM after 48 hrs by Western blot analysis; type: functional, cell-based
MGC-803 [38] = assay: Induction of apoptosis in human MGC803 cells after 48 hrs Annexin V-FITC/propidium iodide based flow cytometry; type: functional, cell-based; outline: as §5

IC50 (MGC-803 [1]): > 100 µM
IC50 (PC-3): 10.2 µM
SMILES: COc1ccc(-c2coc3cc(OCCCn4cc(CSc5nnc(-c6ccccc6)c(-c6ccccc6)n5)nn4)ccc3c2=O)cc1
IC50 (ECa-109 cell line): > 100 µM

IC50 (MGC-803 [1]): 7.59 µM
IC50 (PC-3): 10.6 µM
SMILES: Fc1ccc(Cn2cc(CSc3nnc(-c4ccccc4)c(-c4ccccc4)n3)nn2)cc1
Activity (MGC-803 [2]): Active
Activity (MGC-803 [3]): Active
Activity (MGC-803 [4]): Active
IC50 (ECa-109 cell line): 19.1 µM
IC50 (GES1): 31.7 µM
inhibition (MGC-803 [5]): Dose-dependent effect
Activity (MGC-803 [6]): 41.49%
Activity (MGC-803 [7]): 25.11%
Activity (MGC-803 [8]): 26.75%
Activity (MGC-803 [9]): 30.03%
Activity (MGC-803 [10]): 25.87%
Activity (MGC-803 [11]): 34.39%
Activity (MGC-803 [12]): Dose-dependent effect
Activity (MGC-803 [13]): Active
Activity (MGC-803 [14]): Active
viability at 6 µM (MGC-803 [15]): 88.7%
Activity (MGC-803 [16]): 8.2%
Activity (MGC-803 [17]): 2.9%
Activity (MGC-803 [18]): 0.2%
viability at 8 µM (MGC-803 [19]): 75.9%
Activity (MGC-803 [20]): 16.9%
Activity (MGC-803 [21]): 7%
Activity (MGC-803 [22]): 0.2%
viability at 10 µM (MGC-803 [23]): 45.1%
Activity (MGC-803 [24]): 27.5%
Activity (MGC-803 [25]): 27.3%
Activity (MGC-803 [26]): 0.1%
Activity (MGC-803 [27]): 5.2%
Activity (MGC-803 [28]): 17%
Activity (MGC-803 [29]): 42.9%
Activity (MGC-803 [30]): Dose-dependent effect
Activity (MGC-803 [31]): Dose-dependent effect
Activity (MGC-803 [32]): Dose-dependent effect
Activity (MGC-803 [33]): Dose-dependent effect
Activity (MGC-803 [34]): Dose-dependent effect
Activity (MGC-803 [35]): Dose-dependent effect
Activity (MGC-803 [36]): Active
Activity (MGC-803 [37]): Active
Activity (MGC-803 [38]): Dose-dependent effect

IC50 (MGC-803 [1]): > 100 µM
IC50 (PC-3): > 100 µM
SMILES: O=C(O)CCSc1nnc(-c2ccccc2)c(-c2ccccc2)n1
IC50 (ECa-109 cell line): > 100 µM

IC50 (MGC-803 [1]): 36.7 µM
IC50 (PC-3): > 100 µM
SMILES: COc1ccc(C(=O)/C=C/c2ccc(-n3cc(CSc4nnc(-c5ccccc5)c(-c5ccccc5)n4)nn3)cc2)cc1
IC50 (ECa-109 cell line): > 100 µM
